Screening data from PubChem BioAssay.
Hits are enriched below; roughly 6.9% of the tested compounds scored in any of these assays.
FAK blocker: inhibitors of human focal adhesion kinase; Q05397; biochemical FAK kinase activity assay; inhibition, %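 (tested at 7 µM)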; 0.84% of 97,000 active; AID 727; in the data active = inhibition above about 19%;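 note: 0% = DMSO and 100% = reference compound high control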
Pyk2 oligo antag: antagonists of human Pyk2 oligomerization; Q293 cells, Pyk2 FERM NanoBiT luminescence; active compounds read low; Q14289; z-score (the deposit names both 25 µM and 10 µM); 0.83% of 99,000 active;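 active = Z-score of -3 or lower, scaled per plate to the spread of control and sample wells; inactive = z-score above -3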;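 note: negative z-score means lost luminescence so less FERM oligomerization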
Target sequence (Q14289 whole entry, looked up): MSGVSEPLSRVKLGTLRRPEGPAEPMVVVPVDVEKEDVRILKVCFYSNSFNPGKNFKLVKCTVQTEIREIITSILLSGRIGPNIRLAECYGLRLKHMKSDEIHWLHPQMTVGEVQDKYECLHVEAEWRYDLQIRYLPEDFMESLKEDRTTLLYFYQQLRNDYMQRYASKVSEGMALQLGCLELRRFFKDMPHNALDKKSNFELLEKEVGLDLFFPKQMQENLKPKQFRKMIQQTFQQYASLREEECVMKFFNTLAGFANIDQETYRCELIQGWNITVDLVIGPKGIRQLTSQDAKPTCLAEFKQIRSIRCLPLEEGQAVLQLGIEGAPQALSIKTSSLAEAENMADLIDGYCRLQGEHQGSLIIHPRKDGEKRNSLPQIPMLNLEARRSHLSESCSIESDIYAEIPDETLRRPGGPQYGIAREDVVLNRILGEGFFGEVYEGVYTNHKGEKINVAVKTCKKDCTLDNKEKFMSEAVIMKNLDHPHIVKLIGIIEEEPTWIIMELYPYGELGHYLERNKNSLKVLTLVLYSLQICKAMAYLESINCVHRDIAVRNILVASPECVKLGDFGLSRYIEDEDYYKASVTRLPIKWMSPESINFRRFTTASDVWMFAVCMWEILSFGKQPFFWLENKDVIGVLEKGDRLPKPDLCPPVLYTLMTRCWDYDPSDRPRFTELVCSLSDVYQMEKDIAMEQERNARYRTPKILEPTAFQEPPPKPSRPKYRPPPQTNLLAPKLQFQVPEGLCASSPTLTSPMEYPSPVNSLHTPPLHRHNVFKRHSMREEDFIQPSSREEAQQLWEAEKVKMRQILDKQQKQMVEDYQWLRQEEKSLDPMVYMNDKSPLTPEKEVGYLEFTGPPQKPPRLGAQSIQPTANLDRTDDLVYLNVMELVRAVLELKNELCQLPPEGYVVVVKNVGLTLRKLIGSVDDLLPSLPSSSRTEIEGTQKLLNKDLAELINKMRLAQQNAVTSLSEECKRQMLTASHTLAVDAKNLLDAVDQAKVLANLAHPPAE
tolC growth inh: growth inhibitors of E. coli BW25113 tolC mutant. growth inhibition, % at 10 µM (by protocol). 2.2% of 65,000 active. AID 573. OD615;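 active = growth inhibition at or above a cutoff equal to the mean over every tested compound plus 3 SD, cut at about 60% in these data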;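 note: growth measured after 20 h incubation at 37 °C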
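Test system: tolC-deleted E. coli BW25113 | Medium: LB with kanamycin 50 µg/mL | Compound dosing: Single concentration, 10 µM final per compound | Schedule: 37 °C, 20 h exposure | Measured by: OD at 615 nm | Evaluation: Percent growth inhibition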
Calb biofilm kill: kills Candida albicans biofilms. C. albicans biofilm + clotrimazole, Alamar Blue. inhibition, % at 6 µM. 0.14% of 85,000 active;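 active = inhibition above 20%; inactive = inhibition below 20%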;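 note: preformed 24 hr biofilms exposed to compound for 48 hr; 0% = biofilm without compound and 100% = blank killed by clotrimazole plus chlorhexidine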
PostGolgi yeast: growth inhibition of a yeast mutant, post-Golgi transport screen; post-Golgi transport phenotypic cell assay; inhibition, % at 10 µM; 0.9% of 98,000 active;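 note: yeast cells grown in 1536-well plates; yeast grown about 18 h at 30C before absorbance read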
PostGolgi ctrl: growth of the yeast control strain, post-Golgi counter-screen | inhibition, % at 10 µM | AID 738 | 5% of 98,000 active | efflux-deficient yeast background strain, growth absorbance A615, 16 h
* marks the source's active call; other numbers are inactive results; nt = no result shown. Cut-off read from the data, not from the text of the source, unless noted: active = inhibition above about 30%; inactive = the rest.

SMILES	FAK blocker	Pyk2 oligo antag	tolC growth inh	Calb biofilm kill	PostGolgi yeast	PostGolgi ctrl
CN1C(=S)SC(N(O)C(=O)Nc2ccccc2)C1(C)C (centres undefined)	1	1.8	8	5	2	5
C#CCSc1nnc(-c2cccc3ccccc23)o1	1	0.13	97*	3	nt	nt
CCC(=O)N1CCc2cc(Br)cc(S(=O)(=O)N3CCCCCC3)c21	-2	-1.1	31	4	8	36*
Cc1cccc(C)c1N1C(=O)c2ccccc2C1=O	0	0.99	18	40*	9	7
O=C(CCC(=O)OCC(=O)c1ccc(F)cc1)NC1CCCCC1	-1	0.45	nt	6	40*	4
Cn1c(=O)c2nc(-c3ccccc3)oc2c2ccccc21	-2	-2.4	37	1	9	61*
Cc1ccc2c(CN3CCN(CCO)CC3)cc(=O)oc2c1C	3	-3.5*	nt	7	-18	-1
CC1=C(C(=O)OC2CCCCCCC2)C(c2cccc(O)c2)NC(=O)N1 (centres undefined)	6	-1.4	65*	6	-5	13
CCn1cc(C(=O)O)c(=O)c2cc(F)c(N3CCN(C(=O)Nc4ccccc4)CC3)cc21	1	-1.4	100*	11	-2	-2
Cn1cccc1/C=N/n1c(-c2ccc(Cl)cc2)n[nH]c1=S	8	-1	nt	nt	-9	19
Cc1ccc(C)c(N2CCN(C(=O)CC3Sc4ccccc4NC3=O)CC2)c1 (centres undefined)	0	nt	24	3	-1	10
CC(=O)N(/N=C1\Sc2ccccc2C1=O)c1ccc(C)cc1C	5	0.47	nt	7	-7	48*
O=C(c1cc(-c2ccccn2)nc2ccc(Br)cc12)N1CCc2ccccc2C1	0	nt	nt	nt	30	71*
Nc1nnc(SCc2ccc3c(c2)OCO3)s1	0	0.07	11	8	-1	-4
CCOC(=O)Cn1nnc2c(sc3nc4c(c(-c5ccc(Cl)cc5)c32)CCC4)c1=O	4	-1.4	nt	nt	-5	34*
COc1cccc(N/C(SCc2cccc([N+](=O)[O-])c2)=C(/C#N)C(=O)NCc2cccs2)c1	nt	-0.67	nt	nt	nt	nt
CCCOc1ccc(C(=O)NNC(=S)NC(C)=O)cc1	0	-0.17	nt	nt	47*	32*
Cc1[nH]ccc(=O)c1OCc1c(Cl)cccc1Cl	-4	0.36	nt	nt	8	4
CCn1cc(Br)c(C(=O)Nc2ccc(OC)cc2)n1	0	-0.23	5	1	-5	-3
CCn1nc([N+](=O)[O-])c(C(C#N)c2nc3cc(C(F)(F)F)ccc3s2)c(Cl)c1=O (centres undefined)	2	-3.3*	nt	nt	17	36*
COc1ccc(Cl)c(N2CCN(CCCNC(=O)Nc3ccc(C)cc3)CC2)c1	1	0.86	52	9	-5	9
CCOC(=O)C(=Cc1ccc(OCc2ccc([N+](=O)[O-])cc2)c(OC)c1)C(=O)OCC	1	-1.9	nt	nt	-4	43*
COc1ccc(S(=O)(=O)N2CCOCC2)cc1Cl	-1	0.13	nt	-4	-7	1
N#CCSc1nc2scc(-c3cccs3)c2c(=O)n1CCc1ccccc1	6	-0.75	20	2	-3	32*
CCOC(=O)c1c(C)sc2c1N(C(=O)CN1CCOCC1)c1cc(Cl)ccc1S2	3	-0.89	nt	6	-9	54*
SMILES	FAK blocker	Pyk2 oligo antag	tolC growth inh	Calb biofilm kill	PostGolgi yeast	PostGolgi ctrl
O=C(c1ccc(F)cc1)C1CCN(C(=O)NC2CCCCC2)CC1	-10	0.55	nt	3	1	0
CC(C)CC(=O)N1CCN(S(=O)(=O)c2ccc(F)cc2)CC1	-4	0.09	0	nt	-6	39*
Cc1cc(/C=C(\C#N)c2nc3ccccc3[nH]2)c(C)n1C	nt	-1	nt	nt	nt	nt
CCCN(CCC)c1nc2ccccc2nc1C(C#N)C(=O)OCCOC (centres undefined)	1	-0.1	80*	5	-3	20
CCOC(=O)N1CCN(c2c(NCCc3ccccc3)c(=O)c2=O)CC1	-5	nt	nt	nt	-2	-5
Cn1c(=O)c(NCCO)c2c3c(cccc31)C(=O)c1ccccc1-2	5	0.31	25	9	7	6
Cc1ccc(S(=O)(=O)c2nc(S(C)(=O)=O)sc2NCC2CCCO2)cc1 (centres undefined)	-1	-1.4	1	6	0	19
O=C(c1noc2c1CCCC2)N1CCN(c2ccc(F)cc2)CC1	-3	-0.18	-1	3	4	34*
CSc1nc(N)nc(SCC(=O)C23CC4CC(CC(C4)C2)C3)c1C#N	-4	1.7	11	nt	12	60*
Nc1c(C(=O)c2ccccc2)sc2c1c(=O)[nH]c(=O)n2-c1ccccc1	nt	0.01	nt	nt	nt	nt
CCC1SC(N)=NC1=O (centres undefined)	-1	1.4	3	6	0	10
Cc1cc(/C=C(\C#N)C(=O)Nc2ccccc2)c(C)n1-c1ccc2c(c1)OCO2	1	-1.8	nt	nt	-6	55*
COc1ccccc1NC(=O)CN1CCN(CC(=O)Nc2ccc(OCc3ccccc3)cc2)CC1	1	0.24	53	4	-3	51*
COc1ccc(-c2cc(C(=O)N/N=C/c3ccc(OC)c(COCC(F)(F)C(F)F)c3)c3ccccc3n2)c(OC)c1	-3	-0.12	nt	nt	-7	0
NS(=O)(=O)c1ccc(CCNc2ncnc3c2c(-c2ccccc2)cn3-c2ccc(F)cc2)cc1	3	0.51	nt	nt	10	61*
NC(=O)CN1CCOCCOCCOCCOCCOCC1	-6	0.37	nt	2	0	7
Cc1ccc(S(=O)(=O)N(Cc2ccc(F)cc2)Cc2ccco2)cc1	4	-0.59	66*	-2	2	15
COc1ccc(Cc2nn3c(-c4ccccc4OC)nnc3s2)cc1	nt	-1.2	25	-6	10	23
Clc1cccc(Cl)c1Cn1c(-c2cccnc2Cl)nc2ccccc21	-5	-2.2	nt	nt	10	50*
CCNC(=S)N/N=C1\C(=O)c2cccc3cccc1c23	3	-0.43	nt	nt	1	9
CN1CCN(CC(=O)N(Cc2c(C#N)c3ccccc3n2C)c2ccccc2)CC1	0	-0.09	2	10	1	34*
COc1ccc(CN(C(=O)CN2C(=O)C(C)Oc3ccccc32)C2CCCC2)c(OC)c1 (centres undefined)	-2	-2.5	67*	-8	-5	13
Nc1ccc(C(=O)N/N=C2\CCCc3c2[nH]c2ccccc32)cc1	-8	-0.45	nt	nt	-5	44*
Cc1cc(NC(=O)c2cc(-c3cccc(Cl)c3)on2)no1	3	0.73	-22	8	0	-8
O=C(C1CCCCN1S(=O)(=O)c1ccccc1)N1CCN(Cc2ccccc2)CC1 (centres undefined)	-2	0.3	nt	4	-3	3
Cc1n[nH]c(=O)nc1N1CCc2ccccc2C1	1	-0.42	-3	3	-5	12
O=S1(=O)CC(O)C(Nc2ccccc2)C1 (centres undefined)	1	-0.95	nt	4	14	3
